# Rce1 inhib: yeast Ras-converting enzyme inhibition; Q03530; yeast membranes, quenched prenylated peptide cleavage fluorescence; calls only; 290,000 tested, 0.27% active;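 active means fall in fluorescence gain of 50% or more versus controls, with final raw signal at or below 3038400; inconclusive means same 50% fall but final raw signal above 3038400; inactive means fall in fluorescence gain under 50%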;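 further: plate controls were neutral control wells for no effect and wells lacking membranes for full effect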
# Target sequence (Q03530 whole entry, looked up): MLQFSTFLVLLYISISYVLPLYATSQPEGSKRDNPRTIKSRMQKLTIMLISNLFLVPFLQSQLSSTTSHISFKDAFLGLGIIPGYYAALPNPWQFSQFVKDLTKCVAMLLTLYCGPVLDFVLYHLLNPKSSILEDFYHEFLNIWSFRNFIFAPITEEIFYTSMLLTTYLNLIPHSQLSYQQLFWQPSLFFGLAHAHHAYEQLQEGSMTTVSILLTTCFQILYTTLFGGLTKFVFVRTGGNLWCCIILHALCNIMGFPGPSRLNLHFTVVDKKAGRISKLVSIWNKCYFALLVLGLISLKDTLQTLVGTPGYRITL
# Pemphigus Ab inh: blocks pemphigus antibody binding to human desmoglein-3 | binding (percent of control), % at 10 µM | DSG3-coupled beads, scFv-anti-DSG3-GFP binding, flow cytometry; hits give low values | P32926 | 310,000 tested, 0.48% active | AID 588358;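 active means binding more than 3 SD below its plate's average and above zero; inconclusive means below that plate limit but binding exactly zero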;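 further: hits lower antibody fragment binding to DSG3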
# TbMetRS inhib: blocks T. brucei methionyl-tRNA synthetase activity; purified T. brucei MetRS, ATP depletion, Kinase-Glo luminescence; inhibition, % at 11.9 µM; 360,000 tested, 0.4% active; AID 624268;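 active means inhibition above a per-plate cutoff of the control wells' mean inhibition plus 3 SD, cut at about 5.5% in these data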;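 further: 0% = DMSO wells median and 100% = median of wells with control inhibitor compound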
#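 Material – parasite MetRS enzyme · Medium – HEPES-MgCl2-KCl buffer plus DTT, spermine, BSA, pyrophosphatase · Reagent – ATP, methionine and E. coli bulk tRNA substrates · Times – 15 min enzyme-compound preincubation, 2 h reaction, 10 min detection, 25 °C · Measured by – luminescence of leftover ATP · Evaluation – percent inhibition relative to median high and low control wells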
# NadD inh: NadD (S. aureus) enzyme inhibition. purified NadD enzyme, colorimetric absorbance read-out. inhibition, % at 20 µM. 360,000 tested, 0.78% active; in the data active means inhibition above about 26%
# core dimer inh: blocks dimerization of HCV core protein; 300,000 tested, 0.33% active; inhibition, % at 5 µM; TR-FRET GST/Flag-core106 dimerization, 1536-well; AID 1899;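 active means inhibition above the mean of all tested compounds plus 3 SD, set per screening campaign, cut at about 45% in these data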
#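 Assay system: tagged HCV core106 pair (GST and Flag); medium: KF-containing HEPES buffer, pH 7.45, DTT, CHAPS, BSA; also added: Eu donor and XL665 acceptor anti-tag antibodies; dosing: 5 µM single dose; timing: compound-protein-antibody incubation 4 h at 22.5 °C; signal: TR-FRET 671 and 617 nm emission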
# Active calls of the source: *; i = inactive; ? = inconclusive; . = not tested or not shown; + = active, no number. Compounds with a hit are over-represented: about 1.9% of the library has one in this group of screens.
SMILES,Rce1 inhib,Pemphigus Ab inh,TbMetRS inhib,NadD inh,core dimer inh
Oc1ccc(C[C@@H](CN2CCC[C@@H]2CN2C(=S)NC[C@@H]2Cc2ccccc2)N2C[C@H](Cc3ccccc3)N(CCc3ccccc3)C2=S)cc1,.,.,-0.3,20.4,.
Cc1ccc(S(=O)(=O)N2CCN(C(=O)c3cccc(-n4cccc4)c3)CC2)cc1,i,98.6,-0.1,1.1,31.2
COc1ccc(NS(=O)(=O)c2ccc(N3CCOCC3)c(NC(=O)c3ccc(F)cc3)c2)cc1,i,98.5,-0.1,-3.7,-2.2
CCCN(CCC)C(=O)c1cc(-c2ccc3c(c2)OCO3)nc2ccccc12,i,90.5,-1.2,10.1,55.9*
Cc1cccnc1NC(=O)C1CCN(S(=O)(=O)c2cccs2)CC1,i,99.2,-0.3,2.0,-7.1
Cc1ccccc1C(=O)N1CCc2cc(-c3nc(NC(=O)Cc4ccc5c(c4)OCO5)sc3C)ccc21,i,83.5,0.3,46.7*,40.8
Cc1ccc(-c2c(C(=O)N/N=C/c3cccc(Cl)c3)nnn2-c2nonc2N)cc1,+,99.4,-0.1,21.0,8.3
Cc1cc(SCC(=O)Nc2ccc3[nH]c(=O)[nH]c3c2)nc2ccccc12,.,75.8*,-0.1,6.4,.
O=C(Nc1cccc(C(F)(F)F)c1)C1CC(=O)N(CCc2ccccc2)C1 (configuration not stated),.,102.8,0.0,-12.1,.
O=C(Nc1nccs1)c1cc(-c2ccncc2)nc2ccccc12,i,108.2,1.0,8.7,56.4*
CC1(c2ccc(OCC#N)cc2)C=C(c2ccc(OCC#N)cc2)n2nc(C(F)(F)F)nc2N1 (configuration not stated),+,99.6,-0.2,-6.4,8.9
COc1ccc(N(C(=O)C2COc3ccccc3O2)C(C(=O)NC2CCCCC2)c2ccccc2)cc1OC (configuration not stated),i,97.7,0.1,7.7,19.4
CCN(CC(=O)Nc1c(F)cccc1F)C(=O)/C=C/c1ccc2ccccc2n1,i,76.8*,0.1,18.4,75.2*
CC1CCN(S(=O)(=O)c2ccc(NC(=O)Cc3cccs3)cc2)CC1,i,95.6,-0.5,-4.0,65.4*
NS(=O)(=O)c1ccc(-c2ccc(/C=C3\SC(=S)N(C4CCS(=O)(=O)C4)C3=O)o2)cc1 (configuration not stated),i,77.3*,0.2,35.2*,15.6
COc1ccc(OC)c(CCNC(=O)CCC(=O)N2CCOc3ccc(C)cc32)c1,i,68.0*,-0.7,0.9,-2.7
Cc1nc(Nc2cccc(Cl)c2)c2oc3ccccc3c2n1,i,105.2,-0.9,-4.5,3.9
CC(C)Cc1nc(N2CCN(C(=O)c3ccco3)CC2)c(C#N)c2c1CCCC2,i,100.6,-0.2,8.7,11.1
COc1ccc(NC(=O)Cn2nnc(C(=O)NCc3ccc(C)cc3)c2N)cc1Cl,i,92.4,0.6,-1.8,12.5
C=CCn1c(=O)c2c(nc(-c3ccc(S(=O)(=O)O)cc3)n2C)n(C)c1=O,+,114.8,-0.4,-0.3,0.9
CCOC(=O)c1ccc(NC2=CC(=O)C(=O)c3ccccc32)cc1,i,103.4,-0.3,46.6*,24.6
COc1cccc(Cn2nnc(C(=O)Nc3ccc(C)cc3)c2N)c1,i,101.5,0.3,1.0,2.5
COc1ccc(NC(=O)c2ccc3c(c2)NC(=O)CS3)cc1,.,100.5,-0.5,6.3,.
CCOC(=O)c1cc(-c2ccc(/C=C3/C(=O)NC(=O)C(C#N)=C3C)o2)ccc1Cl,i,104.3,0.5,38.6*,25.5
CCn1c(=O)c([N+](=O)[O-])c(NCCCn2ccnc2)c2ccccc21,i,.,-0.6,-3.3,-6.2
SMILES,Rce1 inhib,Pemphigus Ab inh,TbMetRS inhib,NadD inh,core dimer inh
O=C(NC(=S)Nc1ccc(-c2ccc(CO)o2)cc1)c1cccs1,i,.,0.8,20.8,51.1*
Cc1ccc(-c2onc3ccc(Cl)cc23)cc1,i,98.0,0.3,-1.8,0.5
CCOC(=O)N1CCN(C(=O)COc2cccc3c2CCN(Cc2ccccc2F)C3=O)CC1,i,97.2,-0.4,2.3,1.1
COc1cccc(/C=N/NC(=O)c2[nH]c(C)c(C(=O)N/N=C/c3cccc(OC)c3O)c2C)c1O,i,89.2,0.0,34.8*,8.2
COc1ccc(NC(=O)Cn2nnc(C(=O)NCc3ccccc3)c2N)cc1Cl,i,89.0*,0.0,10.8,6.2
CCCc1cc(=O)[nH]c(SCC(=O)N2CCN(S(=O)(=O)c3ccc4ccccc4c3)CC2)n1,i,-2.3*,-1.4,9.5,6.8
O=C(COC(=O)c1cc(-c2cccs2)nc2ccccc12)NCc1ccco1,i,97.0,-0.3,52.4*,62.5*
O=C(Nc1cccc(F)c1)Nc1ccnn1C1CCN(C(=O)CCN2CCCO2)CC1,i,0.6*,-0.2,-2.6,6.0
c1ccc(CSc2ccc(-c3ccc4c(c3)OCO4)nn2)cc1,i,1.2*,-1.5,2.5,7.0
CCc1cc2c(=O)c(-c3nc4ccccc4n3C)c(COCC(=O)O)oc2cc1O,.,101.8,-0.3,0.0,14.5
Oc1ccc(Br)cc1-c1cc(-c2ccccc2)n[nH]1,i,104.5,-0.5,-1.9,4.5
Cc1[nH]n(-c2nc(-c3ccc(Cl)cc3)cs2)c(=O)c1N=Nc1ccc(O)cc1,i,94.1,-1.2,36.7*,32.1
Cc1cc(C(=O)CSc2nn3c(=O)c(C(C)(C)C)nnc3s2)c(C)n1-c1ccc(F)cc1,i,108.2,-0.2,20.8,49.1*
COc1ccccc1CNC(=O)c1cc(-c2ccc(F)cc2OC)n[nH]1,.,.,-0.3,0.4,.
O=C(NCC(c1ccco1)N1CCN(c2ccccc2F)CC1)c1ccco1 (configuration not stated),i,105.2,-0.5,-1.1,-3.4
CCOc1cc(/C=N/NC(N)=O)ccc1OC(=O)c1ccc(C)cc1,i,.,.,.,-1.4
CN(C)C(=O)COC(=O)c1ccc(S(=O)(=O)NCc2ccco2)cc1,i,99.9,-0.7,-6.5,1.3
CC(C)c1ccc2[nH]c3nc(SCC(=O)NC4CC4)nnc3c2c1,i,.,-0.8,1.8,7.8
NC(=O)CCCSc1nc2ccccc2[nH]1,i,104.0,-0.1,1.1,-4.6
S=c1nc(SCc2ccccc2)[nH]c2ccccc12,i,101.9,0.1,-3.2,65.1*
Cc1cc(C)nc(NS(=O)(=O)c2ccc(N=Cc3c(C)[nH]n(-c4ccccc4)c3=O)cc2)n1,i,95.9,-0.3,12.2,-10.7
Cn1c(C(=O)OCC(=O)NCc2cccs2)cc2sccc21,i,40.2*,-1.7,-2.6,0.0
Cc1ccc(-c2nnn(CC(=O)Nc3ccc4nn(-c5ccccc5)nc4c3)n2)o1,i,93.9,-0.3,34.1*,2.2
